From ChEMBL document CHEMBL1641498, “Synthesis and structure-activity relationships of novel benzoxaboroles as a new class of antimalarial agents” (Bioorg Med Chem Lett, 2011)
Values after ≈ are worked out from the molar mass of the structure shown.

System: Plasmodium falciparum
Assay: Antimalarial activity against Plasmodium falciparum W2 infected in human erythrocytes assessed as reduction of parasitemia after 48 hrs by flow cytometry
Type: functional, organism-based
Settings: W2, 48 h
Summary of the method: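 Erythrocytic-stage W2 parasites cultured in human erythrocytes in RPMI-1640 with 10% human serum or 0.5% Albumax; sorbitol-synchronized to ring stage. Serial dilutions from 10 mM stocks; 2% hematocrit, 1% parasitemia, 3% O2/5% CO2/N2, 48 h.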

SMILES | IC50
O=C(O)CCc1cccc2c1B(O)OCC2 | > 5000 nM
O=C(O)CCc1ccc2c(c1)COB2O | 2890 nM
CC1(C)OB(O)c2c(CCC(=O)O)cccc21 | > 5000 nM
O=C(O)CNc1cccc2c1B(O)OC2 | 950 nM
O=C(O)CCc1ccc2c(c1)B(O)OC2 | 120 nM
O=C(CCc1cccc2c1B(O)OC2)NS(=O)(=O)C1CC1 | 460 nM
O=C(O)CCCCc1cccc2c1B(O)OC2 | 2010 nM
O=C(O)CCc1cccc2c1COB2O | > 5000 nM
N#CCCc1cccc2c1B(O)OC2 | 1020 nM
NCCCc1cccc2c1B(O)OC2 | 520 nM
CN(CC(=O)O)c1cccc2c1B(O)OC2 | > 5000 nM
O=C(O)COc1cccc2c1B(O)OC2 | 460 nM
CC(=O)CCc1cccc2c1B(O)OC2 | 2720 nM
O=C(O)CCc1cccc2c1B(O)OC2 | 26 nM
CC(C)(Cc1cccc2c1B(O)OC2)C(=O)O | > 5000 nM
OB1OCc2cccc(CCc3nn[nH]n3)c21 | 160 nM
O=C(O)CCCc1cccc2c1B(O)OC2 | 620 nM
NC(=O)CCc1cccc2c1B(O)OC2 | 1300 nM
CN(C)C(=O)CCc1cccc2c1B(O)OC2 | > 5000 nM
COC(=O)CCc1cccc2c1B(O)OC2 | 320 nM

System: HeLa
Assay: Cytotoxicity against human HeLa cells after 72 hrs by MTT assay
Type: cell-based
Settings: not given
Summary of the method: (§1)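 Each cell line exposed to compounds over a 12-point concentration curve in triplicate for 72 h; viability read by MTT, IC50 determined.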

SMILES | IC50
O=C(O)CCc1cccc2c1B(O)OC2 | > 100000 nM

System: not listed separately
Assay: Solubility of the compound in water at pH 7
Type: physicochemical
Settings: not given

SMILES | solubility
O=C(O)CCc1cccc2c1B(O)OC2 | 750 µg/mL (≈ 3.64 mM)

System: Jurkat
Assay: Cytotoxicity against human Jurkat cells after 72 hrs by MTT assay
Type: cell-based
Settings: not given
Summary of the method: as §1

SMILES | IC50
O=C(O)CCc1cccc2c1B(O)OC2 | 60500 nM
